Among the data in ChEMBL document CHEMBL4265908, “Structure-activity and structure-property relationships of novel Nrf2 activators with a 1,2,4-oxadiazole core and their therapeutic effects on acetaminophen (APAP)-induced acute liver injury” (Eur J Med Chem, 2018) are Activity values, retold here.

Format in all cases: cell-based
Data set [1] concerns the target T1, Nuclear factor erythroid 2-related factor 2 (Homo sapiens) (UniProt Q16236).
T1 sequence (whole entry): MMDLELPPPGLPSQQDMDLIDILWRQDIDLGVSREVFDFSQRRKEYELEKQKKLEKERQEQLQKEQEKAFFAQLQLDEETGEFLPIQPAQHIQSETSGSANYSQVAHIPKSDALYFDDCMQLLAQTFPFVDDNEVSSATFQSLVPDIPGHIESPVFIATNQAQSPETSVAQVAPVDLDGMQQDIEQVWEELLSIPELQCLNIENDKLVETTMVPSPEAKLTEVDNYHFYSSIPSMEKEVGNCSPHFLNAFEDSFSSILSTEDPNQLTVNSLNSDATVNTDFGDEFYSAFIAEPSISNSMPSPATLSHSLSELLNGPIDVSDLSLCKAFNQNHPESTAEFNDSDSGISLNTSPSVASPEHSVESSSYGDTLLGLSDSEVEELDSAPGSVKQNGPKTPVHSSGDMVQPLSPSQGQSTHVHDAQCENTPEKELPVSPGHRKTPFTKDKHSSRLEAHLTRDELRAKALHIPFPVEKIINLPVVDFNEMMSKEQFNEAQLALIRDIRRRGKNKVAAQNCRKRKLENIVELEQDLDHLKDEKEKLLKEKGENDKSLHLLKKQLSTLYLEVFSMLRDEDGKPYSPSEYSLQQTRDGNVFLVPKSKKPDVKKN
The data set is described as follows: Activation of Nrf2 in human HepG2-ARE-C8 cells assessed as induction of ARE-mediated luciferase activity at 0.01 uM after 24 hrs by luciferase reporter gene assay relative to control. In short, it runs like this:
(§1)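 HepG2-ARE-C8 cells stably carrying ARE-luciferase, grown in DMEM with 10% FBS at 37 °C and 5% CO2. Seeded at 5 × 10^4 cells/well, left overnight, then given compound diluted from a 10 mM DMSO stock for 24 h. Cells lysed and luciferase read as RLU. Inductivity = (RLUtest − RLUblank)/(RLUcontrol − RLUblank), with DMSO as control. Mean ± SEM of three experiments.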
(Reporter assays use an easily measured gene product as a stand-in for the process of interest.)

The next data set has as its system HepG2. In words: Cytotoxicity against human HepG2 cells at 80 uM after 24 hrs by MTT assay. Particulars: hepg2, 24 h.
In data set [2] the target is T1, Nuclear factor erythroid 2-related factor 2 (Homo sapiens). In words: Activation of Nrf2 in human HepG2-ARE-C8 cells assessed as induction of ARE-mediated luciferase activity at 0.1 uM after 24 hrs by luciferase reporter gene assay relative to control. In short, it runs like this:
as §1

For data set [3] the target is unchanged. In words: Activation of Nrf2 in human HepG2-ARE-C8 cells assessed as induction of ARE-mediated luciferase activity at 1 uM after 24 hrs by luciferase reporter gene assay relative to control. In short, it runs like this: as §1
Data set [4] has the same target. The data set is described as follows: Activation of Nrf2 in human HepG2-ARE-C8 cells assessed as induction of ARE-mediated luciferase activity at 20 uM after 24 hrs by luciferase reporter gene assay relative to control. In short, it runs like this:
as §1

The target is the same in data set [5]. In words: Activation of Nrf2 in human HepG2-ARE-C8 cells assessed as induction of ARE-mediated luciferase activity at 40 uM after 24 hrs by luciferase reporter gene assay relative to control. In short, it runs like this: as §1
For data set [6] the target is unchanged. The data set is described as follows: Activation of Nrf2 in human HepG2-ARE-C8 cells assessed as induction of ARE-mediated luciferase activity at 80 uM after 24 hrs by luciferase reporter gene assay relative to control. In short, it runs like this: as §1

On to `Fc1ccc(-c2noc(-c3ccc(F)c(F)c3)n2)cc1`, for which the Activity in data set [1] is 1.76; with HepG2, “Non-Toxic”; in data set [2], 2.12; in data set [3], 2.05; in data set [4], 3.75; in data set [5], 5.68. Moreover, the Activity in data set [6] was 6.93.

`Fc1ccc(-c2nc(-c3ccc4[nH]cnc4c3)no2)cc1Cl`: the Activity result in the data set on HepG2 is “Non-Toxic”.

Take `Fc1ccc(-c2nc(-c3cnccn3)no2)cc1F`: the Activity in data set [1] is 1.13; in the data set on HepG2, “Non-Toxic”; in data set [2] it was 1.43; in data set [3] it was 1.95; in data set [4], 1.81; in data set [5], 2.83. For the same molecule, the Activity in data set [6] was found to be 3.35.

With `Fc1cc(F)c(-c2nc(-c3ccc4nc[nH]c4c3)no2)cc1F`, the Activity was 1.55 in data set [1]; “Non-Toxic” in the data set with HepG2; 1.86 in data set [2]; 2.15 in data set [3]; 3.95 in data set [4]; 4.36 in data set [5]. Moreover, the Activity in data set [6] is 7.92.

Regarding `Fc1ccccc1-c1nc(-c2ccc3nc[nH]c3c2)no1`, the Activity in data set [1] is 2.01; in the data set with HepG2, “Non-Toxic”; in data set [2] it was 4.51; in data set [3] it was 12; in data set [4] it was 12.7; in data set [5], 15. Moreover, in data set [6], the Activity was found to be 19.1.

Turning to `Fc1ccc(-c2nc(-c3ncccc3F)no2)cc1F`, the Activity in data set [1] is 1.15; with HepG2 it was “Non-Toxic”; in data set [2], 1.25; in data set [3], 1.56; in data set [4] it was 1.75; in data set [5], 2.52. For the same molecule, the Activity in data set [6] came to 2.95.

Regarding `Fc1cccc(-c2nc(-c3ccc4nc[nH]c4c3)no2)c1F`, the Activity is 1.77 in data set [1]; “Non-Toxic” with HepG2; 2.22 in data set [2]; 3.7 in data set [3]; 4.55 in data set [4]; 10.7 in data set [5]. In addition, the Activity in data set [6] amounted to 16.5.

With `Fc1ccc(-c2nc(-c3ccccc3Br)no2)cc1F`, the Activity was 0.58 in data set [1]; “Non-Toxic” in the data set on HepG2; 1.16 in data set [2]; 1.76 in data set [3]; 1.98 in data set [4]; 2.63 in data set [5]. Besides, the Activity in data set [6] turned out to be 3.63.

With `Fc1ccc(-c2nc(-c3cccc4[nH]ccc34)no2)cc1F`, the Activity was 0.83 in data set [1]; “Non-Toxic” in the data set on HepG2; 1.88 in data set [2]; 2.01 in data set [3]; 2.36 in data set [4]; 3.77 in data set [5]. Besides, in data set [6], the Activity came to 4.02.

As for `Brc1ccc(-c2nc(-c3ccc4nc[nH]c4c3)no2)cc1`, the Activity in data set [1] is 0.22; with HepG2, “Non-Toxic”; in data set [2] it was 0.25; in data set [3], 0.87; in data set [4], 13.4; in data set [5] it was 3.44. For the same molecule, the Activity in data set [6] is 2.75.

With `Fc1ccc(-c2nc(-c3ccncc3)no2)cc1F`, the Activity in data set [1] was 1.08; in the data set on HepG2 it was “Non-Toxic”; in data set [2] it was 1.62; in data set [3], 1.07; in data set [4], 1.29; in data set [5] it was 1.72. Moreover, the Activity in data set [6] worked out at 2.88.

Consider `Fc1cccc(-c2nc(-c3ccc4nc[nH]c4c3)no2)c1`, for which the Activity in data set [1] is 1.21; in the data set on HepG2 it was “Non-Toxic”; in data set [2], 2.69; in data set [3], 4.49; in data set [4], 8.83; in data set [5], 12.4. Besides, the Activity in data set [6] was found to be 14.1.

As to `Fc1ccc(-c2nc(-c3ccccc3F)no2)cc1F`, the Activity was 3.85 in data set [1]; “Non-Toxic” in the data set with HepG2; 3.96 in data set [2]; 4.25 in data set [3]; 4.85 in data set [4]; 5.91 in data set [5]. Moreover, the Activity in data set [6] was determined as 6.95.

For `Fc1ccc(-c2nc(-c3ccc4nc[nH]c4c3)no2)c(F)c1`, the Activity in data set [1] was 1.62; with HepG2 it was “Non-Toxic”; in data set [2] it was 2.17; in data set [3], 2.48; in data set [4] it was 4.58; in data set [5], 7.34. Also, the Activity in data set [6] was 8.36.

For `Fc1cc(F)c(-c2nc(-c3ccc4nc[nH]c4c3)no2)cc1Cl`, the Activity was 1.94 in data set [1]; “Non-Toxic” in the data set with HepG2; 1.18 in data set [2]; 1.26 in data set [3]; 3.35 in data set [4]; 5.14 in data set [5]. Moreover, the Activity in data set [6] was 7.61.

For the molecule `Clc1ccc(-c2nc(-c3ccc4nc[nH]c4c3)no2)cc1`, the Activity was 0.33 in data set [1]; “Non-Toxic” in the data set with HepG2; 0.72 in data set [2]; 1.64 in data set [3]; 15.5 in data set [4]; 18.5 in data set [5]. For the same molecule, in data set [6], the Activity is 14.1.

Take `COc1cc(OC)cc(-c2noc(-c3ccc(F)c(F)c3)n2)c1`: the Activity in data set [1] is 1.87; with HepG2, “Non-Toxic”; in data set [2], 1.91; in data set [3], 2.15; in data set [4], 3.45; in data set [5], 3.55. Further, the Activity in data set [6] stood at 4.45.

`Fc1ccc(-c2nc(-c3ccc4ccccc4c3)no2)cc1F`: the Activity in data set [1] is 1.16; in the data set on HepG2, “Non-Toxic”; in data set [2], 1.27; in data set [3], 1.52; in data set [4], 1.96; in data set [5], 1.96. Moreover, in data set [6], the Activity worked out at 3.57.

For the molecule `Fc1ccc(-c2nc(-c3ccccn3)no2)cc1F`, the Activity was 0.65 in data set [1]; “Non-Toxic” in the data set with HepG2; 0.83 in data set [2]; 1.05 in data set [3]; 1.31 in data set [4]; 1.32 in data set [5]. The Activity in data set [6] worked out at 2.55.

Take `Clc1cccc(-c2nc(-c3ccc4nc[nH]c4c3)no2)c1`: the Activity in data set [1] is 1.74; in the data set with HepG2 it was “Non-Toxic”; in data set [2], 3.23; in data set [3], 4.78; in data set [4], 12.8; in data set [5], 13.2. Further, the Activity in data set [6] came out at 19.1.

Regarding `CC(=O)c1ccc(-c2noc(-c3ccc(F)c(F)c3)n2)cc1`, the Activity in data set [1] was 1.25; in the data set on HepG2 it was “Non-Toxic”; in data set [2], 2.03; in data set [3], 2.04; in data set [4], 2.61; in data set [5], 3.78. The Activity in data set [6] was 5.01.

Regarding `Fc1ccc(F)c(-c2nc(-c3ccc4nc[nH]c4c3)no2)c1`, the Activity in data set [1] was 2.31; in the data set with HepG2 it was “Non-Toxic”; in data set [2], 4.15; in data set [3] it was 5.24; in data set [4], 16.9; in data set [5] it was 20.2. The Activity in data set [6] is 21.9.

Consider `Fc1ccc(-c2nc(-c3ccc4nc[nH]c4c3)no2)cc1Br`, for which the Activity in data set [1] was 1.68; in the data set with HepG2 it was “Non-Toxic”; in data set [2], 1.36; in data set [3], 1.89; in data set [4], 3.46; in data set [5], 3.92. The Activity in data set [6] is 4.84.

For `Fc1ccc(-c2nc(-c3cccnc3)no2)cc1F`, the Activity is 1.45 in data set [1]; “Non-Toxic” in the data set on HepG2; 1.71 in data set [2]; 2.02 in data set [3]; 3.15 in data set [4]; 3.15 in data set [5]. Further, the Activity in data set [6] was 4.15.

Regarding `Fc1ccc(-c2nc(-c3ccc4nc[nH]c4c3)no2)cc1Cl`, the Activity was found to be 1.04 in data set [1]; 3.88 in data set [2]; 3.22 in data set [3]; 7.53 in data set [4]; 9.59 in data set [5]; 12.5 in data set [6].
